Experimental data from ChEMBL document CHEMBL4373718, “Germacrane Sesquiterpenoids as a New Type of Anticardiac Fibrosis Agent Targeting Transforming Growth Factor β Type I Receptor” (J Med Chem, 2019).
Calls of active or inactive are those of the source. No cut-off for these calls is given here.

How the values were obtained:
[1] = Effect on total Smad2 expression in TGFbeta1-stimulated Sprague-Dawley rat cardiac fibroblasts at 10 uM measured after 5 to 30 mins by Western blot analysis; assay type: ADME
Rattus norvegicus [2] = organism: Rattus norvegicus; assay: Effect on TGFbeta2 receptor expression in TGFbeta1-stimulated Sprague-Dawley rat cardiac fibroblasts at 2.5 to 10 uM measured after 5 mins by Western blot analysis; assay type: functional
[3] = target: T1, TGF-beta receptor type-1 (Rattus norvegicus) (UniProt P80204); assay: Inhibition of TGFbeta1 receptor in TGFbeta1-stimulated Sprague-Dawley rat cardiac fibroblasts assessed as reduction in fibronectin expression measured after 12 hrs by Western blot analysis
T1 sequence (whole entry): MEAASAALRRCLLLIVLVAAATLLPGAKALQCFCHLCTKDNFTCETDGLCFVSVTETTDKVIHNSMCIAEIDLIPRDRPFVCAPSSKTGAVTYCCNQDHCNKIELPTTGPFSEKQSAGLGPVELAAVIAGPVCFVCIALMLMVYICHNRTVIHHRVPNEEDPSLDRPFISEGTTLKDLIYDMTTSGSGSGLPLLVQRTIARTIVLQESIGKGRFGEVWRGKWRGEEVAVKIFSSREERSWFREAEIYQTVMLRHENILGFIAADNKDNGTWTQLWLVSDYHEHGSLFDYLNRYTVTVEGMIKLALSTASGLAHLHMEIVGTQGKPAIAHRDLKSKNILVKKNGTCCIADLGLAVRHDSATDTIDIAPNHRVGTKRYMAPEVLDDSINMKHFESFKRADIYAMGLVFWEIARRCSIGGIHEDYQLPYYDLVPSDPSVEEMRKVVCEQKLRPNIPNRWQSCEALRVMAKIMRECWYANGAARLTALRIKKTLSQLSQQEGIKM
How it was run: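 Primary rat cardiac fibroblasts (passages 2–4, 3×10^5 per well) treated with compound plus 10 ng/mL TGFβ1 for 12 h; tested at 2.5, 5 and 10 µM. Lysates run on 10% SDS-PAGE (30 µg protein), probed for FN, α-SMA and collagen I/III, and quantified by densitometry against GAPDH. N=3 independent experiments.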

Rattus norvegicus [4] = assay: Antifibrotic activity in abdominal aortic constriction Sprague-Dawley rat model of cardiac fibrosis assessed as down regulation of collagen expression in heart at 5 mg/kg, ip administered once daily for 4 weeks measured post-last dose by Western blot analysis; assay type: functional, organism-based
How it was run: (§1)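 AAC rats dosed ip daily for 4 weeks, n=8 per group. Hearts homogenized in lysis buffer with protease and phosphatase inhibitors and spun at 12,000 rpm for 30 min at 4 °C. Nuclear and cytoplasmic fractions prepared with a kit. Protein measured by BCA; 30 µg run on 10% SDS-PAGE, transferred to PVDF and immunoblotted; bands quantified by densitometry.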

Rattus norvegicus [5] = assay: Antifibrotic activity in abdominal aortic constriction Sprague-Dawley rat model of cardiac fibrosis assessed as systolic left ventricular anterior wall thickness at 5 mg/kg, ip administered once daily for 4 weeks measured post-last dose by echocardiography (reference value: 3.92 +/- 0.42 mm); assay type: functional
Rattus norvegicus [6] = assay: Antifibrotic activity in abdominal aortic constriction Sprague-Dawley rat model of cardiac fibrosis assessed as reduction in Smad2 nuclear translocation in heart at 5 mg/kg, ip administered once daily for 4 weeks measured post-last dose by Western blot analysis; assay type: functional, organism-based; how it was run: as §1
Rattus norvegicus [7] = assay: Antifibrotic activity in abdominal aortic constriction Sprague-Dawley rat model of cardiac fibrosis assessed as systolic left ventricular posterior wall thickness at 5 mg/kg, ip administered once daily for 4 weeks measured post-last dose by echocardiography (reference value: 3.62 +/- 0.26 mm); assay type: functional
Rattus norvegicus [8] = assay: Antifibrotic activity in abdominal aortic constriction Sprague-Dawley rat model of cardiac fibrosis assessed as diastolic left ventricular anterior wall thickness at 5 mg/kg, ip administered once daily for 4 weeks measured post-last dose by echocardiography (reference value: 2.48 +/- 0.42 mm); assay type: functional
[9] = Cytotoxicity against Sprague-Dawley rat cardiac fibroblasts assessed as reduction in cell viability at 25 uM measured after 48 hrs by MTT assay
How it was run: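 Primary adult male SD rat cardiac fibroblasts at passages 2–4, 5000 cells per well. Treated for 48 h, then MTT (5 mg/mL) for 4 h. Formazan dissolved in DMSO and absorbance read at 570 nm. Triplicate wells, three independent experiments.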

[10] = Effect on total Smad3 expression in TGFbeta1-stimulated Sprague-Dawley rat cardiac fibroblasts at 10 uM measured after 5 to 30 mins by Western blot analysis; assay type: ADME
Rattus norvegicus [11] = organism: Rattus norvegicus; assay: Effect on TGFbeta1 receptor expression in TGFbeta1-stimulated Sprague-Dawley rat cardiac fibroblasts at 2.5 to 10 uM measured after 5 mins by Western blot analysis; assay type: functional

In the case of `C=C(C)[C@@H]1C/C=C(\C)C(=O)CCC2=C[C@@H]1OC2=O`, the Activity [1] is reported as “Non-Toxic”, the Activity (Rattus norvegicus [2]) is reported as “inactive” and the inhibition [3] is reported as “Dose-dependent effect”. For the same compound, the Activity (Rattus norvegicus [4]) was “Active”, the Activity (Rattus norvegicus [5]) was 3.46 mm and the Activity (Rattus norvegicus [6]) was “Active”. The Activity (Rattus norvegicus [7]) was 3.23 mm, the Activity (Rattus norvegicus [8]) was 2.11 mm and the Activity [9] was “Non-Toxic”. For the same compound, the Activity [10] was “Non-Toxic” and the Activity (Rattus norvegicus [11]) was “inactive”.
